ChEMBL document CHEMBL4725312, “Pre-clinical evidences of the antileishmanial effects of diselenides and selenocyanates” (Bioorg Med Chem Lett, 2020)
Active and inactive are the calls of the source. No cut-off for these calls is given here.

Key:
Leishmania infantum [1] = test: Antileishmanial activity against axenic amastigote state of Leishmania infantum incubated for 24 hrs; type: functional, organism-based
THP-1 = test: Cytotoxicity against human THP-1 cells assessed as reduction in cell viability incubated for 24 hrs; type: cell-based; conditions: THP-1, 24 h
[2] = Ratio of IC50 for human THP1 cells to IC50 for axenic amastigote state of Leishmania infantum
Method in brief: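 Selectivity index was calculated as the THP-1 cytotoxicity IC50 (24 h exposure) divided by the IC50 against L. infantum amastigotes.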

Leishmania infantum [3] = test: Antileishmanial activity against axenic amastigote state of Leishmania infantum infected in human THP-1 cells at 3 uM incubated for 48 hrs; type: functional, organism-based
Method in brief: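 THP-1 cells infected with L. infantum amastigotes were exposed to compounds at 3 μM for 48 h. Infection rate was the read-out, with autofluorescence correction applied, and results were reported as means.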

[4] = Ratio of IC50 for mepacrine to IC50 for test compound for inhibition of trypanothione reductase (unknown origin)
Method in brief: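 Trypanothione reductase inhibition assay, with mepacrine run alongside as the positive-control TryR inhibitor. The value is mepacrine IC50 divided by test-compound IC50 in the same assay.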

[5] = Inhibition of trypanothione reductase (unknown origin)
Method in brief: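 Trypanothione reductase inhibition was expressed as IC50, with mepacrine run alongside as the positive-control TryR inhibitor.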

Compound	IC50 (Leishmania infantum [1])	IC50 [5]	IC50 (THP-1)	Ratio IC50 [2]	Activity (Leishmania infantum [3])	Ratio IC50 [4]
O=C(NC(=[Se])Nc1ccc([Se][Se]c2ccc(NC(=[Se])NC(=O)c3ccccc3)cc2)cc1)c1ccccc1	> 25 µM	–	> 25 µM	–	–	–
CCCCCCCCCCCCCCCCCCOCC(COP(=O)([O-])OCC[N+](C)(C)C)OC (centres undefined) [EDELFOSINE]	–	–	–	6.01	Active	–
O=C(NC(=[Se])Nc1ccc([Se][Se]c2ccc(NC(=[Se])NC(=O)c3sccc3Cl)cc2)cc1)c1sccc1Cl	5.57 µM	–	> 25 µM	>4.48	–	–
N#C[Se]c1ccc(NC(=O)C2C3C=CC(O3)C2C(=O)O)cc1 (centres undefined)	3.22 µM	0.54 µM	21.5 µM	7.76	inactive	30
O=C(NC(=[Se])Nc1ccc([Se][Se]c2ccc(NC(=[Se])NC(=O)c3cccs3)cc2)cc1)c1cccs1	4.55 µM	–	22.2 µM	4.87	–	–
CCN(CC)CCCC(C)Nc1c2ccc(Cl)cc2nc2ccc(OC)cc12 (centres undefined) [QUINACRINE]	–	17 µM	–	–	–	–
CCCCCCCCCCCCCCCCOP(=O)([O-])OCC[N+](C)(C)C [MILTEFOSINE]	–	–	–	6.51	–	–
N#C[Se]c1ccc(NC(=O)COCC(=O)O)cc1	> 25 µM	–	> 25 µM	–	–	–
N#C[Se]c1ccc(NC(=O)CCC(=O)O)cc1	11.3 µM	–	> 25 µM	>2.2	–	–
O=C1COCC(=O)N1c1ccc([Se][Se]c2ccc(N3C(=O)COCC3=O)cc2)cc1	10.4 µM	–	8.53 µM	0.82	–	–
O=C(NC(=[Se])Nc1ccc([Se][Se]c2ccc(NC(=[Se])NC(=O)c3cc4ccccc4nc3-c3ccccc3)cc2)cc1)c1cc2ccccc2nc1-c1ccccc1	6.18 µM	–	8.5 µM	1.34	–	–
O=C(O)C1C2C=CC(O2)C1C(=O)Nc1ccc([Se][Se]c2ccc(NC(=O)C3C4C=CC(O4)C3C(=O)O)cc2)cc1 (centres undefined)	1.31 µM	25 µM	> 25 µM	>19.13	Active	–
O=C(NC(=[Se])Nc1ccc([Se][Se]c2ccc(NC(=[Se])NC(=O)c3ccc4c(c3)OCO4)cc2)cc1)c1ccc2c(c1)OCO2	9.98 µM	–	13.5 µM	1.35	–	–
Cc1ccc(C(=O)NC(=[Se])Nc2ccc([Se][Se]c3ccc(NC(=[Se])NC(=O)c4ccc(C)cc4)cc3)cc2)cc1	15 µM	–	> 25 µM	>1.66	–	–
N#C[Se]c1ccc(NC(=O)c2ccccc2C(=O)O)cc1	> 25 µM	–	> 25 µM	–	–	–
N#C[Se]c1ccc(NC(=O)/C=C\C(=O)O)cc1	> 25 µM	–	> 25 µM	–	–	–
N#C[Se]c1ccc(NC(=O)C2CCCCC2C(=O)O)cc1 (centres undefined)	10.6 µM	–	> 25 µM	>2.35	–	–
N#C[Se]c1ccc(NC(=O)c2nccnc2C(=O)O)cc1	> 25 µM	–	> 25 µM	–	–	–
O=C(O)c1ccccc1C(=O)Nc1ccc([Se][Se]c2ccc(NC(=O)c3ccccc3C(=O)O)cc2)cc1	4.57 µM	–	> 25 µM	>5.47	–	–

Now from value to compound, other results behind:

IC50 (Leishmania infantum [1])	IC50 [5]	Compound	IC50 (THP-1)	Ratio IC50 [2]	Activity (Leishmania infantum [3])	Ratio IC50 [4]
12.1 µM	–	O=C(O)COCC(=O)Nc1ccc([Se][Se]c2ccc(NC(=O)COCC(=O)O)cc2)cc1	> 25 µM	>2.06	–	–
0.35 µM	–	O=C(NC(=[Se])Nc1ccc([Se][Se]c2ccc(NC(=[Se])NC(=O)c3ccno3)cc2)cc1)c1ccno1	1.07 µM	3.1	–	–
1.54 µM	0.23 µM	O=C1C=CC(=O)N1c1ccc([Se][Se]c2ccc(N3C(=O)C=CC3=O)cc2)cc1	15.2 µM	9.91	Active	30
2.03 µM	18.5 µM	O=C(O)C1CCCCC1C(=O)Nc1ccc([Se][Se]c2ccc(NC(=O)C3CCCCC3C(=O)O)cc2)cc1 (centres undefined)	> 25 µM	>12.31	Active	–
7.9 µM	–	O=C(O)CCC(=O)Nc1ccc([Se][Se]c2ccc(NC(=O)CCC(=O)O)cc2)cc1	> 25 µM	>3.16	–	–
14.6 µM	–	O=C(NC(=[Se])Nc1ccc([Se][Se]c2ccc(NC(=[Se])NC(=O)c3cc4ccccc4s3)cc2)cc1)c1cc2ccccc2s1	> 25 µM	>1.71	–	–
> 25 µM	–	O=C(O)/C=C\C(=O)Nc1ccc([Se][Se]c2ccc(NC(=O)/C=C\C(=O)O)cc2)cc1	> 25 µM	–	–	–
13.5 µM	–	CSc1ccc(C(=O)NC(=[Se])Nc2ccc([Se][Se]c3ccc(NC(=[Se])NC(=O)c4ccc(SC)cc4)cc3)cc2)cc1	> 25 µM	>1.85	–	–
0.67 µM	9.22 µM	O=C(NC(=[Se])Nc1ccc([Se][Se]c2ccc(NC(=[Se])NC(=O)c3ccco3)cc2)cc1)c1ccco1	7.44 µM	11.19	Active	–
2.27 µM	–	O=C(NC(=[Se])Nc1ccc([Se][Se]c2ccc(NC(=[Se])NC(=O)c3ccc([N+](=O)[O-])cc3)cc2)cc1)c1ccc([N+](=O)[O-])cc1	> 25 µM	>11.01	–	–
2.07 µM	21.8 µM	O=C1c2ccccc2C(=O)N1c1ccc([Se][Se]c2ccc(N3C(=O)c4ccccc4C3=O)cc2)cc1	23 µM	11.08	Active	–
9.22 µM	–	COc1cc(OC)cc(C(=O)NC(=[Se])Nc2ccc([Se][Se]c3ccc(NC(=[Se])NC(=O)c4cc(OC)cc(OC)c4)cc3)cc2)c1	> 25 µM	>2.77	–	–
> 25 µM	–	O=C(NC(=[Se])Nc1ccc([Se][Se]c2ccc(NC(=[Se])NC(=O)c3ccc(Cl)cc3)cc2)cc1)c1ccc(Cl)cc1	> 25 µM	–	–	–
10.7 µM	–	N#C[Se]c1ccc(NC(=O)c2ccccc2-c2ccccc2C(=O)O)cc1	> 25 µM	>2.34	–	–
3.08 µM	–	O=C(NC(=[Se])Nc1ccc([Se][Se]c2ccc(NC(=[Se])NC(=O)c3cnc4ccccc4c3)cc2)cc1)c1cnc2ccccc2c1	12.8 µM	4.15	–	–
